Results from ChEMBL document CHEMBL4808195, “Discovery of heterocyclic substituted dihydropyrazoles as potent anticancer agents” (Bioorg Med Chem Lett, 2021).
Active and inactive are the calls of the source. The calls are words filed in the database; no cut-off is given here.

Key:
[1] = system: HCC1806; test: Anticancer activity against human HCC1806 cells assessed as inhibition of cell proliferation; assay type: functional, cell-based
[2] = system: HCC1806; test: Cell cycle arrest in human HCC1806 cells assessed as increase in cell population at G2/M phase at 2.5 to 5 uM measured after 12 hrs by flowcytometry method; assay type: functional, cell-based; conditions: dose 2.5-5 µM
How it was run: (§1)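 HCC1806 cells were treated with the compound for 12 h. Cell-cycle distribution was determined by flow cytometry, and the phase fractions were quantified from experimental duplicates with SD.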

[3] = system: NCI-H1975; test: Anticancer activity against human NCI-H1975 cells assessed as inhibition of cell growth at 10 uM measured by SRB method; assay type: functional
[4] = system: HCC1806; test: Anticancer activity against human HCC1806 cells assessed as inhibition of cell growth at 10 uM measured by SRB method; assay type: functional
[5] = system: A549; test: Anticancer activity against human A549 cells assessed as inhibition of cell proliferation; assay type: functional, cell-based
[6] = system: HeLa; test: Anticancer activity against human HeLa cells assessed as inhibition of cell proliferation; assay type: functional, cell-based
[7] = system: HCT-116; test: Anticancer activity against human HCT-116 cells assessed as inhibition of cell proliferation; assay type: functional, cell-based
[8] = system: HCC1806; test: Anticancer activity against human HCC1806 cells assessed as inhibition of cell proliferation at 2 to 10 uM measured after 48 hrs by SRB assay; assay type: functional, cell-based; conditions: dose 2-10 µM
How it was run: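 HCC1806 cells were exposed to the compound for 24, 48 and 72 h. Proliferation inhibition rate was read by SRB assay at each time point. Experimental triplicates, shown with SD.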

[9] = system: HCC1806; test: Cell cycle arrest in human HCC1806 cells assessed as decrease in cell population at G1 phase at 2.5 to 5 uM measured after 12 hrs by flowcytometry method; assay type: functional, cell-based; conditions: dose 2.5-5 µM; how it was run: as §1
[10] = system: MDA-MB-231; test: Anticancer activity against human MDA-MB-231 cells assessed as inhibition of cell growth at 10 uM measured by SRB method; assay type: functional
[11] = system: HCC1806; test: Cell cycle arrest in human HCC1806 cells assessed as decrease in cell population at S phase at 2.5 to 5 uM measured after 12 hrs by flowcytometry method; assay type: functional, cell-based; conditions: dose 2.5-5 µM; how it was run: as §1
[12] = system: HCC1806; test: Cell cycle arrest in human HCC1806 cells assessed as increase in p21 accumulation at 2.5 to 5 uM measured after 12 hrs by western blot assay; assay type: functional, cell-based; conditions: dose 2.5-5 µM
How it was run: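 HCC1806 cells were exposed to the compound for 12 h. p21 protein level was detected by immunoblotting, with β-actin as the loading control.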

**Q.** `CN1CCN(c2ccc(C3=NN(S(=O)(=O)c4ccc(C#N)cc4)C(c4ccc(N(C)C)cc4)C3)cc2)CC1` (configuration not stated) was tested. Which IC50 [1] did it give?
**A.** The IC50 was 2.99 µM.

**Q.** What about the Activity [2] of the same molecule?
**A.** Its Activity is “Active”.

**Q.** What about the inhibition at 10 µM [3] of the same molecule?
**A.** The inhibition at 10 µM was 100%.

**Q.** What about the inhibition at 10 µM [4] of the same molecule?
**A.** The inhibition at 10 µM was 99.8%.

**Q.** What about the IC50 [5] of the same molecule?
**A.** The IC50 was 3.6 µM.

**Q.** And the IC50 [6]?
**A.** The IC50 was 3 µM.

**Q.** And the IC50 [7]?
**A.** The IC50 was 3.6 µM.

**Q.** And the Activity [8]?
**A.** Its Activity is “Active”.

**Q.** What about the Activity [9] of the same molecule?
**A.** Its Activity is “Active”.

**Q.** And the inhibition at 10 µM [10]?
**A.** Its inhibition at 10 µM is 99.8%.

**Q.** And the Activity [11]?
**A.** Its Activity is “Active”.

**Q.** What about the Activity [12] of the same molecule?
**A.** The Activity was “Active”.
